According to ChEMBL document CHEMBL3244429, “Antischistosomal effects of 5-(2,4,5-trichlorophenyl)hydantoin and related compounds” (J Med Chem, 1977):

Columns and labels:
Schistosoma mansoni [1] = experiment: Antischistosomal activity against Schistosoma mansoni Puerto Rican infected mouse assessed as reduction in live schistosomes at 305 mg/kg/day, through diet for 14 days; format: functional; settings: 336 h
Procedure, shortened: (§1)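 Mice carrying a Puerto Rican strain of S. mansoni received drug mixed into a powdered diet for 14 days, with dose expressed as mg/kg per day. The read-out was the reduction in live schistosomes in the infected mice.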

Schistosoma mansoni [2] = experiment: Antischistosomal activity against Schistosoma mansoni Puerto Rican infected mouse assessed as infected mouse at 305 mg/kg/day, through diet for 14 days; format: functional; procedure, shortened: as §1
Schistosoma mansoni [3] = experiment: Antischistosomal activity against Schistosoma mansoni Puerto Rican infected mouse assessed as infected mouse at 329 mg/kg/day, through diet for 14 days; format: functional; procedure, shortened: as §1
Schistosoma mansoni [4] = experiment: Antischistosomal activity against Schistosoma mansoni Puerto Rican infected mouse assessed as reduction in live schistosomes at 329 mg/kg/day, through diet for 14 days; format: functional; settings: 336 h; procedure, shortened: as §1
Schistosoma mansoni [5] = experiment: Antischistosomal activity against Schistosoma mansoni Puerto Rican infected mouse assessed as reduction in live schistosomes at 332 mg/kg/day, through diet for 14 days; format: functional; settings: 336 h; procedure, shortened: as §1
Schistosoma mansoni [6] = experiment: Antischistosomal activity against Schistosoma mansoni Puerto Rican infected mouse assessed as infected mouse at 332 mg/kg/day, through diet for 14 days; format: functional; procedure, shortened: as §1
Schistosoma mansoni [7] = experiment: Antischistosomal activity against Schistosoma mansoni Puerto Rican infected mouse assessed as reduction in live schistosomes at 297 mg/kg/day, through diet for 14 days; format: functional; settings: 336 h; procedure, shortened: as §1
Schistosoma mansoni [8] = experiment: Antischistosomal activity against Schistosoma mansoni Puerto Rican infected mouse assessed as infected mouse at 297 mg/kg/day, through diet for 14 days; format: functional; procedure, shortened: as §1
Schistosoma mansoni [9] = experiment: Antischistosomal activity against Schistosoma mansoni Puerto Rican infected mouse assessed as reduction in live schistosomes at 376 mg/kg/day, through diet for 14 days; format: functional; settings: 336 h; procedure, shortened: as §1
Schistosoma mansoni [10] = experiment: Antischistosomal activity against Schistosoma mansoni Puerto Rican infected mouse assessed as infected mouse at 376 mg/kg/day, through diet for 14 days; format: functional; procedure, shortened: as §1
Schistosoma mansoni [11] = experiment: Antischistosomal activity against Schistosoma mansoni Puerto Rican infected mouse assessed as reduction in live schistosomes at 249 mg/kg/day, through diet for 14 days; format: functional; settings: 336 h; procedure, shortened: as §1
Schistosoma mansoni [12] = experiment: Antischistosomal activity against Schistosoma mansoni Puerto Rican infected mouse assessed as infected mouse at 249 mg/kg/day, through diet for 14 days; format: functional; procedure, shortened: as §1
Schistosoma mansoni [13] = experiment: Antischistosomal activity against Schistosoma mansoni Puerto Rican infected mouse assessed as reduction in live schistosomes at 314 mg/kg/day, through diet for 14 days; format: functional; settings: 336 h; procedure, shortened: as §1
Schistosoma mansoni [14] = experiment: Antischistosomal activity against Schistosoma mansoni Puerto Rican infected mouse assessed as infected mouse at 314 mg/kg/day, through diet for 14 days; format: functional; procedure, shortened: as §1
Schistosoma mansoni [15] = experiment: Antischistosomal activity against Schistosoma mansoni Puerto Rican infected mouse assessed as reduction in live schistosomes at 288 mg/kg/day, through diet for 14 days; format: functional; settings: 336 h; procedure, shortened: as §1
Schistosoma mansoni [16] = experiment: Antischistosomal activity against Schistosoma mansoni Puerto Rican infected mouse assessed as infected mouse at 288 mg/kg/day, through diet for 14 days; format: functional; procedure, shortened: as §1
Schistosoma mansoni [17] = experiment: Antischistosomal activity against Schistosoma mansoni Puerto Rican infected mouse assessed as reduction in live schistosomes at 140 mg/kg/day, through diet for 14 days; format: functional; settings: 336 h; procedure, shortened: as §1
[18] = Toxicity in mouse po dosed through diet for 14 days; format: organism-based; settings: in vivo
Procedure, shortened: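 Mice infected with a Puerto Rican strain of *Schistosoma mansoni*; drug mixed into a powdered diet and fed orally for 14 days; doses expressed as mg/kg per day.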

Schistosoma mansoni [19] = experiment: Antischistosomal activity against Schistosoma mansoni Puerto Rican infected mouse assessed as infected mouse at 140 mg/kg/day, through diet for 14 days; format: functional; procedure, shortened: as §1
Schistosoma mansoni [20] = experiment: Antischistosomal activity against Schistosoma mansoni Puerto Rican infected mouse assessed as infected mouse at 269 mg/kg/day, through diet for 14 days; format: functional; procedure, shortened: as §1
Schistosoma mansoni [21] = experiment: Antischistosomal activity against Schistosoma mansoni Puerto Rican infected mouse assessed as infected mouse at 200 mg/kg/day, through gavage for 5 days; format: functional
Schistosoma mansoni [22] = experiment: Antischistosomal activity against Schistosoma mansoni Puerto Rican infected mouse assessed as infected mouse at 100 mg/kg/day, through gavage for 10 days; format: functional
Schistosoma mansoni [23] = experiment: Antischistosomal activity against Schistosoma mansoni Puerto Rican infected mouse assessed as reduction in live schistosomes at 269 mg/kg/day, through diet for 14 days; format: functional; settings: 336 h; procedure, shortened: as §1
Schistosoma mansoni [24] = experiment: Antischistosomal activity against Schistosoma mansoni Puerto Rican infected mouse assessed as reduction in live schistosomes at 200 mg/kg/day, through gavage for 5 days; format: functional; settings: po, 120 h
Schistosoma mansoni [25] = experiment: Antischistosomal activity against Schistosoma mansoni Puerto Rican infected mouse assessed as reduction in live schistosomes at 100 mg/kg/day, through gavage for 10 days; format: functional; settings: po, 240 h
Schistosoma mansoni [26] = experiment: Antischistosomal activity against Schistosoma mansoni Puerto Rican infected mouse assessed as reduction in live schistosomes at 336 mg/kg/day, through diet for 14 days; format: functional; settings: 336 h; procedure, shortened: as §1
Schistosoma mansoni [27] = experiment: Antischistosomal activity against Schistosoma mansoni Puerto Rican infected mouse assessed as infected mouse at 336 mg/kg/day, through diet for 14 days; format: functional; procedure, shortened: as §1

O=C1NC(=O)C(c2c(Cl)ccc(Cl)c2Cl)N1 (configuration not stated)
inhibition in vivo at 305 mg/kg/day (Schistosoma mansoni [1]): 0%
Activity (Schistosoma mansoni [2]): 100%

O=C1NC(=O)C(c2ccc(Cl)c(Cl)c2)N1 (configuration not stated)
Activity (Schistosoma mansoni [3]): 100%
inhibition in vivo at 329 mg/kg/day (Schistosoma mansoni [4]): 0%

Cc1c(Cl)ccc(C2(C)NC(=O)NC2=O)c1Cl (configuration not stated)
inhibition in vivo at 332 mg/kg/day (Schistosoma mansoni [5]): 26%
Activity (Schistosoma mansoni [6]): 100%

CC1(c2cc(Cl)c(Cl)cc2Cl)NC(=O)NC1=O (configuration not stated)
inhibition in vivo at 297 mg/kg/day (Schistosoma mansoni [7]): 90%
Activity (Schistosoma mansoni [8]): 66%

CC1(c2ccc(Cl)c(Cl)c2)NC(=O)NC1=O (configuration not stated)
inhibition in vivo at 376 mg/kg/day (Schistosoma mansoni [9]): 38%
Activity (Schistosoma mansoni [10]): 100%

O=C1NCCN1c1ncc([N+](=O)[O-])s1 [NIRIDAZOLE]
inhibition in vivo at 249 mg/kg/day (Schistosoma mansoni [11]): 99%
Activity (Schistosoma mansoni [12]): 17%

CC1(c2ccc([N+](=O)[O-])cc2)NC(=O)NC1=O (configuration not stated)
inhibition in vivo at 314 mg/kg/day (Schistosoma mansoni [13]): 0%
Activity (Schistosoma mansoni [14]): 100%

C[N+](C)(C)CCCN1C(=O)NC(c2cc(Cl)c(Cl)cc2Cl)C1=O.[I-] (configuration not stated)
inhibition in vivo at 288 mg/kg/day (Schistosoma mansoni [15]): 13%
Activity (Schistosoma mansoni [16]): 100%

CCN(CC)CCNc1ccc(C)c2sc3ccccc3c(=O)c12.Cl [LUCANTHONE HYDROCHLORIDE]
inhibition in vivo at 140 mg/kg/day (Schistosoma mansoni [17]): 71%
MTD at 336 h [18]: 140 mg/kg
Activity (Schistosoma mansoni [19]): 90%

O=C1[N-]C(=O)C(c2cc(Cl)c(Cl)cc2Cl)N1.[Na+] (configuration not stated)
Activity (Schistosoma mansoni [20]): 100%
Activity (Schistosoma mansoni [21]): 100%
Activity (Schistosoma mansoni [22]): 100%
inhibition in vivo at 269 mg/kg/day (Schistosoma mansoni [23]): 65%
inhibition in vivo at 200 mg/kg/day (Schistosoma mansoni [24]): 86%
inhibition in vivo at 100 mg/kg/day (Schistosoma mansoni [25]): 76%

CN1C(=O)C(c2cc(Cl)c(Cl)cc2Cl)N(C)C1=O (configuration not stated)
inhibition in vivo at 336 mg/kg/day (Schistosoma mansoni [26]): 88%
Activity (Schistosoma mansoni [27]): 83%
